One test deals with Vero. In words: Cytotoxicity against African green monkey Vero cells after 72 hrs by MTT assay. In kind it is cell-based. The note with it: Chlorocebus sabaeus.
Test [1] can be described thus: Cytotoxicity against human SH-SY5Y cells after 72 hrs by MTT assay. The test is classed as functional, cell-based. The essentials: (§1)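 Cells were grown in RPMI-1640 or DMEM with 10% NBS or FBS and 100 U/mL penicillin, at 37 °C under 5% CO₂. After 72 h with a range of compound concentrations, MTT was added for a further 4 h at 37 °C. Formazan was dissolved in DMSO and absorbance read at 570 and 630 nm. Assays ran in triplicate across three independent experiments, and IC₅₀ was calculated for 50% loss of viability.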

Another test has as its system HCT-116. In words: Cytotoxicity against human HCT116 cells after 72 hrs by MTT assay. The conditions noted are these: HCT-116, 72 h. In kind it is functional, cell-based. The essentials: as §1
A further test concerns A549. The test is described as follows: Cytotoxicity against human A549 cells after 72 hrs by MTT assay. The test is classed as functional, cell-based. The note with it: A549, 72 h. The method in brief:
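After 72 h with a range of compound concentrations, MTT was added for a further 4 h at 37 °C. Formazan was dissolved in DMSO and absorbance read at 570 and 630 nm. Assays ran in triplicate across three independent experiments, and IC₅₀ was calculated for 50% loss of viability.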

In a further test the test system is MCF7. The test is described as follows: Cytotoxicity against human MCF7 cells after 72 hrs by MTT assay. The conditions noted are these: MCF7, 72 h. In kind it is functional, cell-based. The method in brief:
as §1

For a further test, the system named is HepG2. The test is described as follows: Cytotoxicity against human HepG2 cells after 72 hrs by MTT assay. The test is classed as functional, cell-based. The note with it: HepG2, 72 h. The essentials: as §1

As to `CC(C)[S+]([O-])CCCCCN=C=S` (stereo not given), the IC50 with Vero came out at 10.3 µM; in test [1], 8.62 µM; with HCT-116, 3.42 µM; in the test with A549, 7.75 µM; with MCF7, 6.78 µM; in the test with HepG2, 3.69 µM.

As to `CC(C)[S+]([O-])CCCN=C=S` (stereo not given), the IC50 was determined as 8.25 µM with Vero; 18.1 µM in test [1]; 15.9 µM in the test on HCT-116; 16.7 µM with A549; 7.93 µM with MCF7; 7.14 µM in the test on HepG2.

On to `CC(C)[S+]([O-])CCCCCCN=C=S` (stereo not given), for which the IC50 was found to be 7.31 µM in the test on Vero; 7.82 µM in test [1]; 9.46 µM in the test on HCT-116; 12 µM with A549; 9.76 µM in the test with MCF7; 7.82 µM in the test on HepG2.

Take `O=[N+]([O-])c1ccc(C[S+]([O-])CCCCN=C=S)cc1` (stereo not given): the IC50 came to 3.36 µM in the test on Vero; 7.23 µM in test [1]; 2.83 µM in the test on HCT-116; 14.3 µM with A549; 7.77 µM in the test on MCF7; 3.18 µM in the test with HepG2.

In the case of `[O-][S+](CCCCN=C=S)C1CCCC1` (stereo not given), the 50% inhibitory concentration (IC50) came to 4.6 µM in the test with Vero; 7.14 µM in test [1]; 3.14 µM with HCT-116; 10.1 µM in the test on A549; 4.45 µM with MCF7; 3.64 µM in the test on HepG2.

Turning to `S=C=NCCCCSCc1ccccc1`, the IC50 came to 24.9 µM in the test on Vero; 20.7 µM in test [1]; 41.5 µM with HCT-116; 51.3 µM in the test with A549; 38.3 µM with MCF7; 12.6 µM in the test on HepG2.

As to `[O-][S+](CCCCN=C=S)Cc1cccs1` (stereo not given), the IC50 in the test with Vero stood at 6.22 µM; in test [1] it was 5.31 µM; with HCT-116, 3.21 µM; in the test with A549, 8.41 µM; in the test on MCF7, 4.14 µM; with HepG2, 3.82 µM.

Take `CC(C)[S+]([O-])CCCCN=C=S` (stereo not given): the IC50 was determined as 10.4 µM in the test with Vero; 9.42 µM in test [1]; 3.74 µM in the test on HCT-116; 10.4 µM in the test on A549; 8.82 µM in the test with MCF7; 2.05 µM in the test on HepG2.

On to `CC(C)C[S+]([O-])CCCCN=C=S` (stereo not given), for which the IC50 in the test with Vero came out at 4.98 µM; in test [1], 5.7 µM; in the test on HCT-116 it was 2.06 µM; with A549 it was 9.09 µM; with MCF7, 3.66 µM; in the test on HepG2, 2.16 µM.

As for `[O-][S+](CCCCN=C=S)Cc1ccco1` (stereo not given), the IC50 in the test with Vero amounted to 5.25 µM; in test [1], 7.79 µM; in the test on HCT-116 it was 3.47 µM; in the test with A549, 5.64 µM; with MCF7, 5.68 µM; with HepG2, 3.86 µM.

For `[O-][S+](CCCN=C=S)Cc1ccccc1` (stereo not given), the IC50 with Vero stood at 10.1 µM; in test [1], 8.89 µM; with HCT-116, 15.6 µM; with A549, 11.8 µM; with MCF7, 7.92 µM; in the test with HepG2, 9.84 µM.

Take `[O-][S+](CCCCCCN=C=S)Cc1ccccc1` (stereo not given): the IC50 in the test with Vero amounted to 4.33 µM; in test [1], 7.63 µM; with HCT-116 it was 11.6 µM; in the test on A549, 14.7 µM; with MCF7, 5.49 µM; in the test on HepG2, 6.17 µM.

For `[O-][S+](CCCCN=C=S)CCc1ccccc1` (stereo not given), the IC50 in the test on Vero stood at 6.82 µM; in test [1] it was 5.6 µM; with HCT-116, 8.02 µM; with A549 it was 10.2 µM; in the test with MCF7 it was 9.33 µM; in the test on HepG2, 6.97 µM.

Take `O=S(=O)(CCCCN=C=S)Cc1ccccc1`: the concentration for half-maximal inhibition (IC50) in the test with Vero amounted to 7.17 µM; in test [1], 4.78 µM; in the test on HCT-116, 6.28 µM; with A549, 8.89 µM; in the test on MCF7, 7.55 µM; with HepG2, 8.49 µM.

Take `[O-][S+](CCCCN=C=S)c1ccccc1` (stereo not given): the half-inhibitory concentration (IC50) is 4.33 µM with Vero; 8.75 µM in test [1]; 4.53 µM with HCT-116; 23.8 µM in the test on A549; 7.05 µM with MCF7; 6.34 µM with HepG2.

On to `O=c1[nH]cc(F)c(=O)[nH]1` [FLUOROURACIL], for which the IC50 with Vero turned out to be 9.71 µM; in test [1], 0.97 µM; in the test on HCT-116, 3.24 µM; in the test on MCF7, 10.1 µM.

In the case of `CC[S+]([O-])CCCCN=C=S` (stereo not given), the IC50 in the test on Vero was 7.9 µM; in test [1], 9.81 µM; in the test on HCT-116 it was 3.85 µM; in the test on A549, 10.2 µM; in the test with MCF7, 8.26 µM; in the test on HepG2 it was 5.35 µM.

Consider `[O-][S+](CCCCN=C=S)Cc1ccccn1` (stereo not given), for which the IC50 came to 7.65 µM in the test with Vero; 7.83 µM in test [1]; 3.72 µM in the test on HCT-116; 8.33 µM in the test with A549; 6.89 µM with MCF7; 5.35 µM in the test with HepG2.

`CCCC[S+]([O-])CCCCN=C=S` (stereo not given): the IC50 amounted to 5.15 µM in the test with Vero; 6.47 µM in test [1]; 2.81 µM in the test on HCT-116; 9.56 µM in the test with A549; 5.84 µM with MCF7; 5.93 µM in the test with HepG2.

As to `CCC[S+]([O-])CCCCN=C=S` (stereo not given), the IC50 came out at 5.64 µM in the test with Vero; 7.66 µM in test [1]; 3.95 µM with HCT-116; 10.7 µM with A549; 5.96 µM in the test on MCF7; 3.91 µM with HepG2.

On to `[O-][S+](CCCCCN=C=S)Cc1ccccc1` (stereo not given), for which the IC50 in the test on Vero amounted to 5.85 µM; in test [1] it was 7.01 µM; in the test on HCT-116, 5.19 µM; in the test on A549, 6.21 µM; in the test with MCF7 it was 3.83 µM; in the test with HepG2, 3.91 µM.

Turning to `COc1ccc(C[S+]([O-])CCCCN=C=S)cc1` (stereo not given), the IC50 worked out at 3.71 µM in the test with Vero; 2.79 µM in test [1]; 5.46 µM with HCT-116; 32.5 µM in the test with A549; 8.89 µM in the test with MCF7; 4.62 µM with HepG2.
